Experimental data taken from ChEMBL document CHEMBL1255335 (Antimicrob Agents Chemother, 2008).
Values after ≈ are worked out from the molar mass of the structure shown.

What was measured:
Escherichia coli [1] = assay: Antibacterial activity against Escherichia coli DH5alpha expressing Klebsiella pneumoniae beta-lactamase SHV-1 by agar dilution method; format: functional
Escherichia coli [2] = assay: Antibacterial activity against Escherichia coli DH5alpha expressing Klebsiella pneumoniae beta-lactamase SHV-72 by agar dilution method; format: functional
Escherichia coli [3] = assay: Antibacterial activity against Escherichia coli DH5alpha with deltaampC by agar dilution method; format: functional
Klebsiella pneumoniae [4] = assay: Antibacterial activity against Klebsiella pneumoniae INSRA1229 harboring SHV-72 Ile8Phe, Ala146Val, and Lys234Arg mutations by agar dilution method
Klebsiella pneumoniae [5] = assay: Antibacterial activity against Klebsiella pneumoniae INSRA1229 harboring SHV-72 Ile8Phe, Ala146Val, and Lys234Arg mutations by agar dilution method in presence of 2 ug/ml clavulanic acid; format: functional
Escherichia coli [6] = assay: Antibacterial activity against Escherichia coli DH5alpha with deltaampC by agar dilution method in presence of 2 ug/ml clavulanic acid; format: functional
Escherichia coli [7] = assay: Antibacterial activity against Escherichia coli DH5alpha expressing Klebsiella pneumoniae beta-lactamase SHV-1 by agar dilution method in presence of 2 ug/ml clavulanic acid; format: functional
Escherichia coli [8] = assay: Antibacterial activity against Escherichia coli DH5alpha expressing Klebsiella pneumoniae beta-lactamase SHV-72 by agar dilution method in presence of 2 ug/ml clavulanic acid; format: functional
[9] = substrate: CC1(C)S[C@@H]2[C@H](NC(=O)Cc3ccccc3)C(=O)N2[C@H]1C(=O)O; assay: (§1) Activity of Klebsiella pneumoniae Beta-Lactamase SHV-1
Outline: (§2)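 SHV-1 or SHV-72 came from E. coli DH5α ΔampC clones grown 18 h at 37°C. Enzymes were purified by ion exchange then gel filtration, with protein measured by BCA. Km and kcat were measured by pH-stat microacidimetry, fitting complete hydrolysis time courses by nonlinear least squares, three determinations per substrate.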

[10] = substrate: CC1(C)S[C@@H]2[C@H](NC(=O)[C@H](C(=O)O)c3ccsc3)C(=O)N2[C@H]1C(=O)O; assay: as §1; outline: as §2
[11] = substrate: CCN1CCN(C(=O)N[C@@H](C(=O)N[C@@H]2C(=O)N3[C@@H]2SC(C)(C)[C@@H]3C(=O)O)c2ccccc2)C(=O)C1=O; assay: (§3) Ratio of Kcat to Km for Klebsiella pneumoniae Beta-Lactamase SHV-1
Outline: (§4)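 kcat/Km came from Km and kcat of purified enzyme, which was expressed in E. coli DH5α ΔampC and purified by ion exchange then gel filtration. Both constants were measured by computerized pH-stat microacidimetry, with complete hydrolysis progress curves fitted by nonlinear least-squares regression. Each substrate was run three times.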

[12] = substrate: CC1(C)S[C@@H]2[C@H](NC(=O)Cc3ccccc3)C(=O)N2[C@H]1C(=O)O; assay: as §3; outline: as §4
[13] = substrate: CC1(C)S[C@@H]2[C@H](NC(=O)[C@H](C(=O)O)c3ccsc3)C(=O)N2[C@H]1C(=O)O; assay: as §3; outline: as §4
[14] = substrate: CC(=O)OCC1=C(C(=O)O)N2C(=O)[C@@H](NC(=O)Cc3cccs3)[C@H]2SC1; assay: (§5) Activity of Klebsiella pneumoniae Beta-Lactamase SHV-72; outline: as §2
[15] = substrate: CCN1CCN(C(=O)N[C@@H](C(=O)N[C@@H]2C(=O)N3[C@@H]2SC(C)(C)[C@@H]3C(=O)O)c2ccccc2)C(=O)C1=O; assay: as §5; outline: as §2
[16] = substrate: CC(C)(O/N=C(\C(=O)N[C@@H]1C(=O)N2C(C(=O)[O-])=C(C[n+]3ccccc3)CS[C@H]12)c1csc(N)n1)C(=O)O; assay: as §5; outline: as §2
[17] = substrate: CC1(C)S[C@@H]2[C@H](NC(=O)Cc3ccccc3)C(=O)N2[C@H]1C(=O)O; assay: as §5; outline: as §2
[18] = substrate: CC1(C)S[C@@H]2[C@H](NC(=O)[C@H](C(=O)O)c3ccsc3)C(=O)N2[C@H]1C(=O)O; assay: as §5; outline: as §2
[19] = substrate: CO/N=C(\C(=O)N[C@@H]1C(=O)N2C(C(=O)O)=C(COC(C)=O)CS[C@H]12)c1csc(N)n1; assay: as §5; outline: as §2
[20] = substrate: CC1(C)S[C@@H]2[C@H](NC(=O)[C@H](N)c3ccc(O)cc3)C(=O)N2[C@H]1C(=O)O; assay: as §5; outline: as §2
[21] = substrate: CC(=O)OCC1=C(C(=O)O)N2C(=O)[C@@H](NC(=O)Cc3cccs3)[C@H]2SC1; assay: (§6) Ratio of Kcat to Km for Klebsiella pneumoniae Beta-Lactamase SHV-72; outline: as §4
[22] = substrate: CCN1CCN(C(=O)N[C@@H](C(=O)N[C@@H]2C(=O)N3[C@@H]2SC(C)(C)[C@@H]3C(=O)O)c2ccccc2)C(=O)C1=O; assay: as §6; outline: as §4
[23] = substrate: CC1(C)S[C@@H]2[C@H](NC(=O)Cc3ccccc3)C(=O)N2[C@H]1C(=O)O; assay: as §6; outline: as §4
[24] = substrate: CC1(C)S[C@@H]2[C@H](NC(=O)[C@H](C(=O)O)c3ccsc3)C(=O)N2[C@H]1C(=O)O; assay: as §6; outline: as §4
[25] = substrate: CC1(C)S[C@@H]2[C@H](NC(=O)[C@H](N)c3ccc(O)cc3)C(=O)N2[C@H]1C(=O)O; assay: as §6; outline: as §4
[26] = Escherichia coli, DH5alpha, read-out: MIC

## GENTAMICIN
Escherichia coli [1]
  MIC: 0.25 µg/mL
Escherichia coli [2]
  MIC: 0.25 µg/mL
Escherichia coli [3]
  MIC: < 0.125 µg/mL

## CO/N=C(\C(=O)N[C@@H]1C(=O)N2C(C(=O)[O-])=C(C[N+]3(C)CCCC3)CS[C@H]12)c1csc(N)n1
Escherichia coli [1]
  MIC: 0.03 µg/mL (≈ 0.0624 µM)
Escherichia coli [2]; [26]
  MIC: 0.03 µg/mL (≈ 0.0624 µM)
Klebsiella pneumoniae [4]
  MIC: 0.03 µg/mL (≈ 0.0624 µM)
Escherichia coli [3]
  MIC: 0.03 µg/mL (≈ 0.0624 µM)

## CC1(C)S[C@@H]2[C@H](NC(=O)[C@H](C(=O)O)c3ccsc3)C(=O)N2[C@H]1C(=O)O [TICARCILLIN]
Escherichia coli [1]
  MIC: 1020 µg/mL (≈ 2660 µM)
Escherichia coli [2]; [26]
  MIC: 8 µg/mL (≈ 20.8 µM)
Klebsiella pneumoniae [4]
  MIC: 512 µg/mL (≈ 1330 µM)
Escherichia coli [3]
  MIC: 4 µg/mL (≈ 10.4 µM)

## CC(=O)OCC1=C(C(=O)O)N2C(=O)[C@@H](NC(=O)Cc3cccs3)[C@H]2SC1 [CEPHALOTHIN]
Escherichia coli [1]
  MIC: 16 µg/mL (≈ 40.4 µM)
Escherichia coli [2]; [26]
  MIC: 4 µg/mL (≈ 10.1 µM)
Klebsiella pneumoniae [4]
  MIC: 8 µg/mL (≈ 20.2 µM)
Escherichia coli [3]
  MIC: 8 µg/mL (≈ 20.2 µM)

## CC1(C)S[C@@H]2[C@H](NC(=O)[C@H](N)c3ccc(O)cc3)C(=O)N2[C@H]1C(=O)O [AMOXICILLIN]
Klebsiella pneumoniae [5]
  MIC: 64 µM
Escherichia coli [1]
  MIC: 2050 µg/mL (≈ 5600 µM)
Escherichia coli [2]; [26]
  MIC: 512 µg/mL (≈ 1400 µM)
Escherichia coli [6]
  MIC: 8 µM
Klebsiella pneumoniae [4]
  MIC: 2050 µg/mL (≈ 5600 µM)
Escherichia coli [7]
  MIC: 8 µM
Escherichia coli [3]
  MIC: 8 µg/mL (≈ 21.9 µM)
Escherichia coli [8]
  MIC: 64 µM

## CO/N=C(\C(=O)N[C@@H]1C(=O)N2C(C(=O)O)=C(COC(C)=O)CS[C@H]12)c1csc(N)n1 [CEFOTAXIME]
Klebsiella pneumoniae [5]
  MIC: 0.06 µg/mL
Escherichia coli [1]
  MIC: 0.06 µg/mL (≈ 0.132 µM)
Escherichia coli [2]; [26]
  MIC: 0.06 µg/mL (≈ 0.132 µM)
Escherichia coli [6]
  MIC: 0.06 µg/mL
Klebsiella pneumoniae [4]
  MIC: 0.125 µg/mL (≈ 0.274 µM)
Escherichia coli [7]
  MIC: 0.06 µg/mL
Escherichia coli [3]
  MIC: 0.06 µg/mL (≈ 0.132 µM)
Escherichia coli [8]
  MIC: 0.06 µg/mL

## COc1cc(Cc2cnc(N)nc2N)cc(OC)c1OC [TRIMETHOPRIM]
Escherichia coli [1]
  MIC: ≤ 0.125 µg/mL
Escherichia coli [2]; [26]
  MIC: ≤ 0.125 µg/mL
Klebsiella pneumoniae [4]
  MIC: 0.5 µg/mL (≈ 1.72 µM)
Escherichia coli [3]
  MIC: ≤ 0.125 µg/mL

B1: Beta-lactamase SHV-1 (Klebsiella pneumoniae), P0AD64 (protein)
chain: MRYIRLCIISLLATLPLAVHASPQPLEQIKLSESQLSGRVGMIEMDLASGRTLTAWRADERFPMMSTFKVVLCGAVLARVDAGDEQLERKIHYRQQDLVDYSPVSEKHLADGMTVGELCAAAITMSDNSAANLLLATVGGPAGLTAFLRQIGDNVTRLDRWETELNEALPGDARDTTTPASMAATLRKLLTSQRLSARSQRQLLQWMVDDRVAGPLIRSVLPAGWFIADKTGAGERGARGIVALLGPNNKAERIVVIYLRDTPASMAERNQQIAGIGAALIEHWQR
[9]
  kcat: 1940 s⁻¹
[10]
  Km: 11 µM
[11]
  kcat/Km: 6.21e+07 M⁻¹ s⁻¹
[12]
  kcat/Km: 8.42e+07 M⁻¹ s⁻¹
[13]
  kcat/Km: 2e+07 M⁻¹ s⁻¹

B2: Beta-lactamase SHV-72 (Klebsiella pneumoniae), A0ZX81 (protein)
chain: MRYFRLCIISLLATLPLAVHASPQPLEQIKLSESQLSGRVGMIEMDLASGRTLTAWRADERFPMMSTFKVVLCGAVLARVDAGDEQLERKIHYRQQDLVDYSPVSEKHLADGMTVGELCAAAITMSDNSAANLLLATVGGPVGLTAFLRQIGDNVTRLDRWETELNEALPGDARDTTTPASMAATLRKLLTSQRLSARSQRQLLQWMVDDRVAGPLIRSVLPAGWFIADRTGAGERGARGIVALLGPNNKAERIVVIYLRDTPASMAERNQQIAGIGAALIEHWQR
[14]
  Km: 141 µM
  kcat: 38 s⁻¹
[15]
  Km: 43 µM
  kcat: 1920 s⁻¹
[16]
  kcat: < 0.1 s⁻¹
[17]
  Km: 19 µM
  kcat: 5440 s⁻¹
[18]
  Km: 36 µM
  kcat: 1280 s⁻¹
[19]
  kcat: < 0.1 s⁻¹
[20]
  Km: 26 µM
  kcat: 5880 s⁻¹
[21]
  kcat/Km: 300000 M⁻¹ s⁻¹
[22]
  kcat/Km: 4.46e+07 M⁻¹ s⁻¹
[23]
  kcat/Km: 2.86e+08 M⁻¹ s⁻¹
[24]
  kcat/Km: 3.55e+07 M⁻¹ s⁻¹
[25]
  kcat/Km: 2.26e+08 M⁻¹ s⁻¹
